Key:
[1] = Lethal effect was determined in mice; type: ADME, organism-based; conditions: mouse, in vivo
In short: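 Male CFLP (Swiss) mice, 18–22 g, dosed sc. Vehicle was physiological saline, with Tween-80 added for some compounds in this determination; controls received the solvent. LD50 in mg/kg determined.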

Mus musculus [2] = species on record: Mus musculus; test: Inhibitory activity against reserpine hypothermia in mice.; type: functional
In short: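 Mice (male CFLP, 18–22 g, 10/group) given reserpine 1 mg/kg ip 3 h before testing. Rectal temperature read with a thermistor probe. Compounds given sc 15 or 30 min before testing. Minimum effective dose.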

Mus musculus [3] = test: Inhibitory activity against tetrabenazine catalepsy in mice (sc); type: functional
Felis catus = species on record: Felis catus; test: Compound was tested for potentiating the dopamine-induced hypotension in cats.; type: functional
Mus musculus [4] = test: Inhibition of tetrabenazine ptosis in mice (sc).; type: functional
Mus musculus [5] = test: Dose influencing (+/-) the spontaneous motility in mice, administered intraperitoneally (ip); type: functional
In short: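 CFLP male mice, 10/group. Spontaneous motility recorded in a circuit-closing apparatus, no amphetamine. Compounds given 15 or 30 min before testing. Vehicle controls. Minimum dose raising (+) or lowering (−) motility, ip.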

[6] = target: Sodium-dependent dopamine transporter (Rattus norvegicus) (UniProt P23977); test: Inhibitory activity against inducing stereotypy in rats; type: functional
Sequence of Sodium-dependent dopamine transporter (Rattus norvegicus) (P23977 whole entry): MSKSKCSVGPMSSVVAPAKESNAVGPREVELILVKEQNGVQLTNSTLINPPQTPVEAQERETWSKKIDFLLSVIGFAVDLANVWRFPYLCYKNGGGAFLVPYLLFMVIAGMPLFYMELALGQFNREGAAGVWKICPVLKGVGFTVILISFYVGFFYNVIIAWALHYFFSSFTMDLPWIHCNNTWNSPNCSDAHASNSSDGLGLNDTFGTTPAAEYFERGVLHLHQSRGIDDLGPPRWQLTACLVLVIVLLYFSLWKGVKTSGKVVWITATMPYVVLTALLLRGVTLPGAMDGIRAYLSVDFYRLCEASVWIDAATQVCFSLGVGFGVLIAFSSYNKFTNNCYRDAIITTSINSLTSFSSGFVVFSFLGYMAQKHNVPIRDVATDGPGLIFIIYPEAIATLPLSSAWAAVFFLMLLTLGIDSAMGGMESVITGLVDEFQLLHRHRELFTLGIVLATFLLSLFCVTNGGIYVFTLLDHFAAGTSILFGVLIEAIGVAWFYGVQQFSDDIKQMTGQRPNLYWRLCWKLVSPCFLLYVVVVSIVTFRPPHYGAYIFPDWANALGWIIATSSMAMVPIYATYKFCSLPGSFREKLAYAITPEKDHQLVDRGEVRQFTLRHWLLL
In short: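 Male CFY (Sprague-Dawley) rats. Animals showing stereotypy were placed in an activity meter. Doses giving 5 times control motility were determined. Minimum effective dose, sc.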

Mus musculus [7] = species on record: Mus musculus; test: Amphetamine induced motility in mice; type: functional

CCCCNC(=O)Nc1cccc2c1CN(C)CC2c1ccc(Cl)cc1 (stereo not given)
LD50 [1]: > 1000 mg/kg | EDmin (Mus musculus [2]): >100 mg/kg | ED50 (Mus musculus [3]): 44 mg/kg | EDmin (Felis catus): 3 mg/kg | ED50 (Mus musculus [4]): 15 mg/kg | EDmin (Mus musculus [5]): 15 mg/kg | EDmin [6]: 134 mg/kg | EDmin (Mus musculus [7]): >30 mg/kg

CCOC(=O)Nc1cccc2c1CN(C)CC2c1ccc(F)cc1 (stereo not given)
LD50 [1]: 255 mg/kg | EDmin (Mus musculus [2]): 10 mg/kg | ED50 (Mus musculus [3]): 3.5 mg/kg | EDmin (Felis catus): 2 mg/kg | ED50 (Mus musculus [4]): 3.3 mg/kg | EDmin (Mus musculus [5]): 20 mg/kg | EDmin [6]: 8 mg/kg | EDmin (Mus musculus [7]): 5 mg/kg

CC(C)c1ccc(C2CN(C)Cc3c(N)cccc32)cc1 (stereo not given)
LD50 [1]: 1100 mg/kg | EDmin (Mus musculus [2]): 50 mg/kg | ED50 (Mus musculus [3]): > 80 mg/kg | EDmin (Felis catus): 2 mg/kg | ED50 (Mus musculus [4]): 68 mg/kg | EDmin (Mus musculus [5]): 80 mg/kg | EDmin (Mus musculus [7]): 80 mg/kg

CCOC(=O)Nc1cccc2c1CN(C)CC2c1ccccc1 (stereo not given)
LD50 [1]: 71 mg/kg | EDmin (Mus musculus [2]): 2 mg/kg | ED50 (Mus musculus [3]): 3.2 mg/kg | ED50 (Mus musculus [4]): ~4 mg/kg | EDmin (Mus musculus [5]): >8 mg/kg | EDmin [6]: > 12.8 mg/kg | EDmin (Mus musculus [7]): 4 mg/kg

CCCCNCC(=O)Nc1cccc2c1CN(C)CC2c1ccc(Cl)cc1 (stereo not given)
LD50 [1]: 320 mg/kg | EDmin (Mus musculus [2]): 5 mg/kg | ED50 (Mus musculus [3]): 13.5 mg/kg | EDmin (Felis catus): 0.5 mg/kg | ED50 (Mus musculus [4]): 3.9 mg/kg | EDmin (Mus musculus [5]): >20 mg/kg | EDmin [6]: 32.8 mg/kg | EDmin (Mus musculus [7]): >20 mg/kg

CC(C)NCCC(=O)Nc1cccc2c1CN(C)CC2c1ccccc1 (stereo not given)
LD50 [1]: 900 mg/kg | EDmin (Mus musculus [2]): 200 mg/kg | ED50 (Mus musculus [3]): 150 mg/kg | EDmin (Felis catus): 2 mg/kg | ED50 (Mus musculus [4]): ~125 mg/kg | EDmin (Mus musculus [5]): 160 mg/kg | EDmin [6]: > 83 mg/kg | EDmin (Mus musculus [7]): 160 mg/kg

CCOC(=O)Nc1cccc2c1CN(C)CC2c1ccc(Cl)cc1 (stereo not given)
LD50 [1]: 830 mg/kg | EDmin (Mus musculus [2]): 10 mg/kg | ED50 (Mus musculus [3]): 4.8 mg/kg | EDmin (Felis catus): 0.5 mg/kg | ED50 (Mus musculus [4]): 0.6 mg/kg | EDmin (Mus musculus [5]): 3 mg/kg | EDmin [6]: 5.2 mg/kg | EDmin (Mus musculus [7]): 20 mg/kg

CN1Cc2c(NC(=O)OCc3ccccc3)cccc2C(c2ccccc2)C1 (stereo not given)
LD50 [1]: > 1000 mg/kg | EDmin (Mus musculus [2]): 20 mg/kg | ED50 (Mus musculus [3]): ~15 mg/kg | EDmin (Felis catus): >5 mg/kg | ED50 (Mus musculus [4]): 16 mg/kg | EDmin (Mus musculus [5]): 100 mg/kg | EDmin [6]: 12 mg/kg | EDmin (Mus musculus [7]): 100 mg/kg

CCNCCC(=O)Nc1cccc2c1CN(C)CC2c1ccccc1 (stereo not given)
LD50 [1]: 720 mg/kg | EDmin (Mus musculus [2]): 200 mg/kg | ED50 (Mus musculus [3]): > 200 mg/kg | EDmin (Felis catus): 4 mg/kg | ED50 (Mus musculus [4]): > 160 mg/kg | EDmin (Mus musculus [5]): 160 mg/kg | EDmin [6]: 134 mg/kg | EDmin (Mus musculus [7]): >160 mg/kg

CCCCNCC(=O)Nc1cccc2c1CN(C)CC2c1ccccc1 (stereo not given)
LD50 [1]: 240 mg/kg | EDmin (Mus musculus [2]): >40 mg/kg | ED50 (Mus musculus [3]): 32 mg/kg | EDmin (Felis catus): 2 mg/kg | EDmin (Mus musculus [5]): 15 mg/kg | EDmin [6]: 32.8 mg/kg | EDmin (Mus musculus [7]): >30 mg/kg

CCCCNCC(=O)Nc1cccc2c1CN(C)CC2c1ccc(C)cc1 (stereo not given)
LD50 [1]: 320 mg/kg | EDmin (Mus musculus [2]): 10 mg/kg | ED50 (Mus musculus [3]): 34 mg/kg | EDmin (Felis catus): 1 mg/kg | ED50 (Mus musculus [4]): ~2.5 mg/kg | EDmin (Mus musculus [5]): 5 mg/kg | EDmin [6]: 52.4 mg/kg | EDmin (Mus musculus [7]): >10 mg/kg

CN1Cc2c(NC(=O)CN3CCOCC3)cccc2C(c2ccccc2)C1 (stereo not given)
LD50 [1]: 295 mg/kg | EDmin (Mus musculus [2]): 20 mg/kg | ED50 (Mus musculus [3]): 39 mg/kg | EDmin (Felis catus): 3 mg/kg | EDmin (Mus musculus [5]): 60 mg/kg | EDmin [6]: 83 mg/kg | EDmin (Mus musculus [7]): 60 mg/kg

CCNCC(=O)Nc1cccc2c1CN(C)CC2c1ccccc1 (stereo not given)
LD50 [1]: 320 mg/kg | EDmin (Mus musculus [2]): 60 mg/kg | ED50 (Mus musculus [3]): 47 mg/kg | EDmin (Felis catus): 2 mg/kg | EDmin (Mus musculus [5]): >60 mg/kg | EDmin [6]: 52.4 mg/kg | EDmin (Mus musculus [7]): >30 mg/kg

CCNC(=O)Nc1cccc2c1CN(C)CC2c1ccccc1 (stereo not given)
LD50 [1]: 290 mg/kg | EDmin (Mus musculus [2]): 40 mg/kg | ED50 (Mus musculus [3]): 80 mg/kg | EDmin (Felis catus): 6 mg/kg | ED50 (Mus musculus [4]): 54 mg/kg | EDmin (Mus musculus [5]): 80 mg/kg | EDmin [6]: > 83 mg/kg | EDmin (Mus musculus [7]): 40 mg/kg

CCCCNCCC(=O)Nc1cccc2c1CN(C)CC2c1ccccc1 (stereo not given)
LD50 [1]: 292 mg/kg | EDmin (Mus musculus [2]): >40 mg/kg | ED50 (Mus musculus [3]): ~46 mg/kg | EDmin (Felis catus): >5 mg/kg | ED50 (Mus musculus [4]): 74 mg/kg | EDmin (Mus musculus [5]): >80 mg/kg | EDmin [6]: > 83 mg/kg | EDmin (Mus musculus [7]): >80 mg/kg

CN1Cc2c(NC(=O)CN3CCCC3)cccc2C(c2ccccc2)C1 (stereo not given)
LD50 [1]: 380 mg/kg | EDmin (Mus musculus [2]): 50 mg/kg | ED50 (Mus musculus [3]): 39 mg/kg | EDmin (Felis catus): 3 mg/kg | ED50 (Mus musculus [4]): ~25 mg/kg | EDmin (Mus musculus [5]): 120 mg/kg | EDmin [6]: 52.4 mg/kg | EDmin (Mus musculus [7]): >120 mg/kg

CN1Cc2c(NC(=O)CN3CCCCC3)cccc2C(c2ccccc2)C1 (stereo not given)
LD50 [1]: 520 mg/kg | EDmin (Mus musculus [2]): 20 mg/kg | ED50 (Mus musculus [3]): ~65 mg/kg | EDmin (Felis catus): 3.5 mg/kg | EDmin (Mus musculus [5]): >100 mg/kg | EDmin [6]: > 83 mg/kg | EDmin (Mus musculus [7]): >60 mg/kg

CCNCC(=O)Nc1cccc2c1CN(C)CC2c1ccc(Cl)cc1 (stereo not given)
LD50 [1]: 325 mg/kg | EDmin (Mus musculus [2]): 5 mg/kg | ED50 (Mus musculus [3]): 24 mg/kg | EDmin (Felis catus): 0.5 mg/kg | ED50 (Mus musculus [4]): 6.4 mg/kg | EDmin (Mus musculus [5]): 20 mg/kg | EDmin [6]: 32.8 mg/kg | EDmin (Mus musculus [7]): >20 mg/kg

CN1Cc2c(N)cccc2C(c2ccc(F)cc2)C1 (stereo not given)
LD50 [1]: 222 mg/kg | EDmin (Mus musculus [2]): 2 mg/kg | ED50 (Mus musculus [3]): ~3.6 mg/kg | EDmin (Felis catus): 0.2 mg/kg | ED50 (Mus musculus [4]): 0.25 mg/kg | EDmin (Mus musculus [5]): 5 mg/kg | EDmin (Mus musculus [7]): 10 mg/kg

CC(C)NCC(=O)Nc1cccc2c1CN(C)CC2c1ccccc1 (stereo not given)
LD50 [1]: 300 mg/kg | EDmin (Mus musculus [2]): 20 mg/kg | ED50 (Mus musculus [3]): 14 mg/kg | EDmin (Felis catus): 1 mg/kg | EDmin (Mus musculus [5]): 30 mg/kg | EDmin [6]: > 52.4 mg/kg | EDmin (Mus musculus [7]): >30 mg/kg

CCCCOC(=O)Nc1cccc2c1CN(C)CC2c1ccccc1 (stereo not given)
LD50 [1]: 180 mg/kg | EDmin (Mus musculus [2]): 20 mg/kg | ED50 (Mus musculus [3]): 4 mg/kg | EDmin (Felis catus): 2 mg/kg | ED50 (Mus musculus [4]): 2.6 mg/kg | EDmin (Mus musculus [5]): 5 mg/kg | EDmin [6]: 20.5 mg/kg | EDmin (Mus musculus [7]): >5 mg/kg

CCCCNC(=O)Nc1cccc2c1CN(C)CC2c1ccc(C)cc1 (stereo not given)
LD50 [1]: > 1200 mg/kg | EDmin (Mus musculus [2]): 20 mg/kg | ED50 (Mus musculus [3]): 40 mg/kg | EDmin (Felis catus): >5 mg/kg | ED50 (Mus musculus [4]): ~15 mg/kg | EDmin (Mus musculus [5]): 20 mg/kg | EDmin [6]: 83 mg/kg | EDmin (Mus musculus [7]): 20 mg/kg

CCNCC(=O)Nc1cccc2c1CN(C)CC2c1ccc(C)cc1 (stereo not given)
LD50 [1]: 320 mg/kg | EDmin (Mus musculus [2]): 20 mg/kg | ED50 (Mus musculus [3]): ~45 mg/kg | EDmin (Felis catus): 1.5 mg/kg | ED50 (Mus musculus [4]): 5.6 mg/kg | EDmin (Mus musculus [5]): 10 mg/kg | EDmin [6]: > 83 mg/kg | EDmin (Mus musculus [7]): >10 mg/kg

CN1Cc2c(N)cccc2C(c2ccc(Cl)cc2)C1 (stereo not given)
LD50 [1]: 240 mg/kg | EDmin (Mus musculus [2]): 2 mg/kg | ED50 (Mus musculus [3]): 1.6 mg/kg | ED50 (Mus musculus [4]): 1.1 mg/kg | EDmin (Mus musculus [5]): 10 mg/kg | EDmin (Mus musculus [7]): 5 mg/kg

CCCNC(=O)Nc1cccc2c1CN(C)CC2c1ccccc1 (stereo not given)
LD50 [1]: 455 mg/kg | EDmin (Mus musculus [2]): >60 mg/kg | ED50 (Mus musculus [3]): > 80 mg/kg | EDmin (Felis catus): 10 mg/kg | ED50 (Mus musculus [4]): > 80 mg/kg | EDmin (Mus musculus [5]): >80 mg/kg | EDmin [6]: > 83 mg/kg | EDmin (Mus musculus [7]): 80 mg/kg

Source: ChEMBL document CHEMBL1123304 (J Med Chem, 1986)
